Holding throughout (type): functional
Assay [1] concerns Enterococcus faecium. Description: Antibacterial activity against Enterococcus faecium clinical isolate K60-39 assessed as inhibition of bacterial growth incubated for 24 hrs by broth microdilution method. The method, boiled down: (§1)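 Broth microdilution per published protocols (CLSI dilution method for aerobically growing bacteria). E. faecium strains K59-68 and K60-39 are clonal complex 17 sub-cluster clinical bloodstream isolates from patients at University Hospital of North Norway. Ampicillin served as positive control and DMSO as negative control. MIC was determined from triplicate assays.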

The next assay relates to Enterococcus faecalis. Nature of the assay: Antibacterial activity against Enterococcus faecalis ATCC 29212 assessed as inhibition of bacterial growth incubated for 24 hrs by broth microdilution method.
The subject of the next assay is Staphylococcus aureus. Nature of the assay: Antibacterial activity against Staphylococcus aureus ATCC 25923 assessed as inhibition of bacterial growth incubated for 24 hrs by broth microdilution method.
The subject of assay [2] is Enterococcus faecium. Nature of the assay: Antibacterial activity against Enterococcus faecium clinical isolate K59-68 assessed as inhibition of bacterial growth incubated for 24 hrs by broth microdilution method. The gist of the method:
as §1

In brackets after ≈: the same amount, converted by molar mass.

Consider `COc1cc2c(c(O)c1Cl)C(=O)c1c(cc3cc(O)cc4c3c1O[C@@]41C(C)=C(C(=O)O)C(Cl)=C1Cl)C2(C)C`, for which the MIC in the assay with Enterococcus faecium [1] was found to be 4 µg/mL (≈ 6.97 µM); in the assay with Enterococcus faecalis, 3.1 µg/mL (≈ 5.4 µM); in the assay with Staphylococcus aureus, 3.1 µg/mL (≈ 5.4 µM); in the assay with Enterococcus faecium [2], 1.5 µg/mL (≈ 2.61 µM).

`COc1cc2c(c(O)c1Cl)C(=O)c1c(cc3c(Cl)c(O)cc4c3c1O[C@@]41C(C)=C(C(=O)O)C(Cl)=C1Cl)C2(C)C`: the MIC in the assay with Enterococcus faecium [1] stood at 4.7 µg/mL (≈ 7.73 µM); in the assay with Enterococcus faecalis, 3.1 µg/mL (≈ 5.1 µM); in the assay with Staphylococcus aureus, 6.3 µg/mL (≈ 10.4 µM); in the assay on Enterococcus faecium [2], 1.5 µg/mL (≈ 2.47 µM).

In the case of `CC1(C)S[C@@H]2[C@H](NC(=O)[C@H](N)c3ccccc3)C(=O)N2[C@H]1C(=O)O` [AMPICILLIN], the minimal inhibitory concentration (MIC) with Enterococcus faecium [1] is 25 µg/mL (≈ 71.5 µM); in the assay on Enterococcus faecalis, 1 µg/mL (≈ 2.86 µM); with Staphylococcus aureus, 0.5 µg/mL (≈ 1.43 µM); in the assay with Enterococcus faecium [2] it was 1.5 µg/mL (≈ 4.29 µM).

(Values after ChEMBL document CHEMBL5385951, “Accraspiroketides A-B, Phenylnaphthacenoid-Derived Polyketides with Unprecedented [6 + 6+6 + 6] + [5 + 5] Spiro-Architecture” (2024).)
